In ChEMBL document CHEMBL3124841, “Discovery of vinyl sulfones as a novel class of neuroprotective agents toward Parkinson's disease therapy” (J Med Chem, 2014):
Calls of active or inactive are those of the source. The rule behind the calls is not given here.

Columns and labels:
[1] = target: T1, Nuclear factor erythroid 2-related factor 2 (Mus musculus) (UniProt Q60795); assay: Induction of Nrf2-dependent GCLM gene expression in mouse CATH.a cells at 10 uM after 6 hrs by RT-PCR analysis relative to control; assay type: cell-based
T1 sequence (whole entry): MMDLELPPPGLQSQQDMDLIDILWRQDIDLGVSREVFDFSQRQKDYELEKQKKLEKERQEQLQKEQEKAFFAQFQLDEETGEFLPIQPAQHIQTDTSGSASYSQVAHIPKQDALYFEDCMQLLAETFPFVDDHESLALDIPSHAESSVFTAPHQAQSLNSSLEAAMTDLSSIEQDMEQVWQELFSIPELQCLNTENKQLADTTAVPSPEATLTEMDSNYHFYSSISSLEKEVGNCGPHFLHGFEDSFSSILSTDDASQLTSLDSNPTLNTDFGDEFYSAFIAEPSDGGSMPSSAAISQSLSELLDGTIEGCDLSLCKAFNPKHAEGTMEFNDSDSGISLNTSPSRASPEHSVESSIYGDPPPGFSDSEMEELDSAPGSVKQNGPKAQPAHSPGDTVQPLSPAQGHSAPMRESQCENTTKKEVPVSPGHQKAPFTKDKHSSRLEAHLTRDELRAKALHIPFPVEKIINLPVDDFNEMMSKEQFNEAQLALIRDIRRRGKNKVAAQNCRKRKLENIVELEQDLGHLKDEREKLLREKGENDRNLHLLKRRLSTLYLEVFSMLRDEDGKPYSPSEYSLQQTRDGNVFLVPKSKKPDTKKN
How it was run: (§1)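 CATH.a cells grown in RPMI 1640 with 8% horse serum and 4% FBS, exposed to graded concentrations for 6 h. mRNA analysed by RT-PCR with gene-specific primers, products run on 1% agarose gel, band densitometry normalized to GAPDH. At least duplicate cultures; fold induction versus untreated control ± SEM.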

[2] = target: T1, Nuclear factor erythroid 2-related factor 2 (Mus musculus); assay: Induction of Nrf2-dependent GCLM gene expression in mouse CATH.a cells at 2 uM after 6 hrs by RT-PCR analysis relative to control; assay type: cell-based; how it was run: as §1
[3] = target: T1, Nuclear factor erythroid 2-related factor 2 (Mus musculus); assay: Induction of Nrf2-dependent NQO1 protein expression in mouse CATH.a cells at 10 uM after 24 hrs by western blot analysis relative to control; assay type: cell-based
How it was run: (§2)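 Cells (CATH.a) exposed to graded concentrations for 24 h, lysed in RIPA buffer with protease inhibitors. Equal protein separated on 10% SDS gel, blotted; primary antibodies overnight at 4 °C, HRP secondary, chemiluminescence. Densitometry normalized to β-actin. At least duplicate cultures, fold of untreated control ± SEM.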

[4] = target: T1, Nuclear factor erythroid 2-related factor 2 (Mus musculus); assay: Induction of Nrf2-dependent NQO1 gene expression in mouse CATH.a cells at 1 uM after 6 hrs by RT-PCR analysis relative to control; assay type: cell-based; how it was run: as §1
[5] = target: T1, Nuclear factor erythroid 2-related factor 2 (Mus musculus); assay: Activation of Nrf2 in mouse CATH.a cells assessed as increase in total Nrf2 protein level after 24 hrs by western blot analysis; assay type: cell-based
How it was run: (§3)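 CATH.a cells (RPMI 1640, 8% horse serum, 4% FBS, 37 °C, 5% CO2) exposed to various concentrations for 24 h. Whole-cell lysate in RIPA buffer with protease inhibitors, 10% SDS-PAGE, Nrf2 immunoblot, chemiluminescence, densitometry normalized to β-actin. At least duplicate cultures, averaged, fold of untreated control ± SEM.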

[6] = target: T1, Nuclear factor erythroid 2-related factor 2 (Mus musculus); assay: Activation of Nrf2 in mouse CATH.a cells assessed as increase in total Nrf2 protein level at 1 uM after 24 hrs by western blot analysis; assay type: cell-based; how it was run: as §3
[7] = target: T1, Nuclear factor erythroid 2-related factor 2 (Mus musculus); assay: Induction of Nrf2 nuclear translocation in mouse CATH.a cells at 1 uM after 3 hrs by western blot analysis; assay type: cell-based
How it was run: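 Mouse DAergic CATH.a cells treated at various concentrations for 3 h. Nuclei isolated by hypotonic HEPES buffer/NP-40 lysis, then nuclear proteins extracted in 400 mM NaCl HEPES buffer. Nrf2 Western blot with lamin B as nuclear marker, chemiluminescent detection, densitometry. At least duplicate cultures, expressed as fold induction over untreated control ± SEM.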

[8] = Cytotoxicity against mouse CATH.a cells assessed as cell viability at 0.1 to 2 uM after 72 hrs by LDH activity assay; assay type: cell-based
How it was run: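 Seeded at 2.4 × 10⁴ CATH.a cells/well and exposed to the agent alone for 72 h. LDH in culture medium measured with 0.26 mM NADH, 2.87 mM pyruvate in 100 mM potassium phosphate pH 7.4; absorbance at 340 nm followed 5 min at 2 s intervals, room temperature. Duplicate cultures minimum; % untreated control ± SEM.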

Mus musculus [9] = assay: (§4) Inhibition of motor deficits in MPTP-induced C57Bl/6 mouse parkinson's disease model assessed as number of successful steps taken on the apparatus at 10 mg/kg/day, po for 3 days administered first dose at 24 hrs prior to first injection of 4X 20 mg/kg, ip MPTP challenge by vertical grid test (reference value: 75.4 +/-6.2%); assay type: functional; parameters: scale not given: the % may be the effect or the level left
Mus musculus [10] = assay: as §4, with “total time” for “number of successful steps”, “grid” for “the”, “34.8 +/-5.4s)” for “75.4 +/-6.2%)”; assay type: functional
Mus musculus [11] = assay: as §4, with “time” for “number of successful steps”, “to turn around” for “on the apparatus”, “12.4 +/-1.8 s)” for “75.4 +/-6.2%)”; assay type: functional
Mus musculus [12] = assay: (§5) Neuroprotective activity against MPTP-induced neurodegeneration in C57Bl/6 mouse parkinson's disease model assessed as increase in DAergic fibers in striatum at 10 mg/kg/day, po for 3 days administered first dose at 24 hrs prior to first injection of 4X 20 mg/kg, ip MPTP challenge measured 7 days after first MPTP injection by immunohistochemistry; assay type: functional, organism-based
How it was run: (§6)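 Male C57Bl/6 mice (23−25 g, n = 10/group) dosed orally at 10 mg/kg/day for 3 days, vehicle N-methyl-2-pyrrolidone and 20% Tween 80 in saline. MPTP 4 × 20 mg/kg ip 2 h apart, starting 24 h after first oral dose. Perfusion-fixed 7 days after first MPTP; TH immunostaining, nigral cells counted and striatal fibers densitometered on five sections each, 80 μm apart. Expressed as % vehicle control ± SEM.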

Mus musculus [13] = assay: as §5, with “neurons” for “fibers”, “SN” for “striatum”; assay type: functional, organism-based; how it was run: as §6
[14] = target: T1, Nuclear factor erythroid 2-related factor 2 (Mus musculus); assay: Induction of Nrf2-dependent GCLC protein expression in mouse CATH.a cells at 0.1 uM after 24 hrs by western blot analysis; assay type: cell-based; how it was run: as §2
[15] = target: T1, Nuclear factor erythroid 2-related factor 2 (Mus musculus); assay: Induction of Nrf2-dependent HO1 gene expression in mouse CATH.a cells at 0.1 uM after 6 hrs by RT-PCR analysis; assay type: cell-based; how it was run: as §1
[16] = target: T1, Nuclear factor erythroid 2-related factor 2 (Mus musculus); assay: Induction of Nrf2-dependent NQO1 protein expression in mouse CATH.a cells at 0.1 uM after 24 hrs by western blot analysis; assay type: cell-based; how it was run: as §2
Mus musculus [17] = organism: Mus musculus; assay: Neuroprotection against BH4-induced mouse CATH.a cell death assessed as cell viability at >0.1 uM treated for 20 hrs prior to BH4 challenge for 24 hrs by LDH activity assay; assay type: functional
How it was run: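 CATH.a cells at 2.4 × 10⁴/well given graded concentrations for 20 h, then 200 μM BH4 for an additional 24 h. Medium LDH activity from NADH oxidation with pyruvate, pH 7.4, read at 340 nm over 5 min. At least duplicate cultures, % untreated control ± SEM, compared against BH4-treated group.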

fold change (FC) [1]: 2.56
fold change (FC) [2]: 1.43
fold change (FC) [3]: 4.43
fold change (FC) [4]: 1.95
Activity [5]: Dose-dependent effect
Activity [6]: Active
Activity [7]: Active
Activity [14]: inactive
Activity [15]: inactive
Activity [16]: inactive
SMILES: COc1ccccc1S(=O)(=O)/C=C/c1ccccc1Cl
Activity [8]: Non-toxic
Activity (Mus musculus [9]): 96.9%
Time (Mus musculus [10]): 10.3 s
Time (Mus musculus [11]): 4 s
Activity (Mus musculus [12]): Active
Activity (Mus musculus [13]): Active
Activity (Mus musculus [17]): Active
